This passage reports EC50, Emax and Therm_solubility results from ChEMBL document CHEMBL4376840, “Application of Fluorine- and Nitrogen-Walk Approaches: Defining the Structural and Functional Diversity of 2-Phenylindole Class of Cannabinoid 1 Receptor Positive Allosteric Modulators” (J Med Chem, 2020).

The target in series [1] is T1, Cannabinoid receptor 1 (Homo sapiens, UniProt P21554). Briefly: Positive allosteric modulatory activity at human CB1R expressed in CHO-K1 cells assessed as increase in CP55940-induced inhibition of forskolin-stimulated cAMP production after 30 mins in presence of CP55940 at EC20 concentration by hit-hunter cAMP assay. The class given is functional, cell-based. The procedure, abridged: (§1)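 Read-out was chemiluminescent cAMP detection, fit with a variable-slope 4-parameter regression. n = 1–3 independent experiments in duplicate.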
T1 sequence (P21554 whole entry): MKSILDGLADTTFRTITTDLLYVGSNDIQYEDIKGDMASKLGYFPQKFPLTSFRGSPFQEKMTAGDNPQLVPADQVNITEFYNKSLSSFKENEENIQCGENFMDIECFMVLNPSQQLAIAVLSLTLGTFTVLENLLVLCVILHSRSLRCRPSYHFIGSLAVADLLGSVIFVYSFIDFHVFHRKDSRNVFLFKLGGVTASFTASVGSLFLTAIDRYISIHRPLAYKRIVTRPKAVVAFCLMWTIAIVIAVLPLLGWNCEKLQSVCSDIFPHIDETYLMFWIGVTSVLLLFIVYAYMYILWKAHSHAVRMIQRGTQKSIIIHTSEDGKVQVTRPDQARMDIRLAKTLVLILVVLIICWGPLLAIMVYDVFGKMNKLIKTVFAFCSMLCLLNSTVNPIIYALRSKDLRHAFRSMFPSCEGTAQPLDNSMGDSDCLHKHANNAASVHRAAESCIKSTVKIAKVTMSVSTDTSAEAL
In general terms: Changes in cAMP serve as a functional read-out for many G protein-coupled receptors.

Series [2] has as its target T1, Cannabinoid receptor 1. Briefly: Positive allosteric modulatory activity at human CB1R expressed in CHO-K1 cells assessed as increase in CP55940-induced beta-arrestin2 recruitment after 90 mins in presence of CP55940 at EC20 concentration by pathhunter beta-arrestin assay relative to control. The class given is cell-based. The method in brief: (§2)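 Read-out was chemiluminescent β-arrestin2 recruitment, fit with a 4-parameter regression. n = 1–3 independent experiments in duplicate.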

Series [3] concerns the target T1, Cannabinoid receptor 1. Briefly: Positive allosteric modulatory activity at human CB1R expressed in CHO-K1 cells assessed as increase in CP55940-induced inhibition of forskolin-stimulated cAMP production after 30 mins in presence of CP55940 at EC20 concentration by hit-hunter cAMP assay relative to control. The series is classed as functional, cell-based. The procedure, abridged:
as §1

The conditions of series [4]: buffer, pH 7.4, 24 h.
The target in series [5] is T1, Cannabinoid receptor 1. Put plainly: Positive allosteric modulatory activity at human CB1R expressed in CHO-K1 cells assessed as increase in CP55940-induced beta-arrestin2 recruitment after 90 mins in presence of CP55940 at EC20 concentration by pathhunter beta-arrestin assay. The class given is cell-based. The method in brief: as §2
A general note: Activated receptors often draw arrestin, which recruitment assays turn into a signal.

Some results are limits rather than exact numbers.

Turning to `O=[N+]([O-])CC(c1ccncc1)c1c(-c2ccccc2)[nH]c2ccccc12` (stereo not drawn), the EC50 on Cannabinoid receptor 1 [1] was 510 nM; at Cannabinoid receptor 1 [5], 4000 nM. In addition, the Emax on Cannabinoid receptor 1 [2] turned out to be 25%; on Cannabinoid receptor 1 [3], 110%. In series [4], this molecule showed a Therm_solubility of 36.7 µM.
In the case of `O=[N+]([O-])CC(c1ccccc1)c1c(-c2ccccc2)[nH]c2ccc(F)cc12` (stereo not drawn), the values for the EC50 at Cannabinoid receptor 1 [1] and on Cannabinoid receptor 1 [5] were 191 nM and 740 nM, respectively. The Emax was 23% on Cannabinoid receptor 1 [2] and 130% on Cannabinoid receptor 1 [3].
The corresponding values for `O=[N+]([O-])CC(c1ccccc1)c1c(-c2ccccc2F)[nH]c2ccccc12` (stereo not drawn) are 1400 nM, 710 nM, 7% and 140%.
The corresponding values for `O=[N+]([O-])CC(c1ccc(F)cc1)c1c(-c2cccc(F)c2)[nH]c2c(F)cccc12` (stereo not drawn) are 230 nM, 1100 nM, 43% and 110%.
On to `O=[N+]([O-])CC(c1ccccc1)c1c(-c2ccncc2)[nH]c2ccccc12` (stereo not drawn), for which the EC50 at Cannabinoid receptor 1 [1] was 3100 nM; at Cannabinoid receptor 1 [5] it was 1600 nM. Moreover, the Emax at Cannabinoid receptor 1 [2] came to 19%; at Cannabinoid receptor 1 [3], 88%. Besides, the Therm_solubility in series [4] is 2.1 µM.
As to `O=[N+]([O-])CC(c1ccccc1)c1c(-c2ccccc2)[nH]c2cccc(F)c12` (stereo not drawn), the results for the EC50 at Cannabinoid receptor 1 [1] and at Cannabinoid receptor 1 [5] were 130 nM and 900 nM, respectively. For the same molecule, the Emax is 37% on Cannabinoid receptor 1 [2] and 120% on Cannabinoid receptor 1 [3].
The matching figures for `O=[N+]([O-])CC(c1ccccc1F)c1c(-c2ccccc2)[nH]c2ccccc12` (stereo not drawn): 43 nM, 1060 nM, 63% and 110%.
The corresponding values for `O=[N+]([O-])CC(c1ccccc1)c1c(-c2ccc(F)cc2)[nH]c2ccccc12` (stereo not drawn) are 1600 nM, more than 10000 nM, -2.2% and 120%.
The corresponding values for `O=[N+]([O-])CC(c1ccc(F)cc1)c1c(-c2ccccc2)[nH]c2ccccc12` (stereo not drawn) are 440 nM, more than 10000 nM, 8% and 110%.
In the case of `O=[N+]([O-])CC(c1ccccc1)c1c(-c2cccc(F)c2)[nH]c2ccccc12` (stereo not drawn), the EC50 at Cannabinoid receptor 1 [1] worked out at 80 nM; at Cannabinoid receptor 1 [5], 1300 nM.
For `O=[N+]([O-])CC(c1ccccc1)c1c(-c2ccccc2)[nH]c2cc(F)ccc12` (stereo not drawn), the EC50 was 110 nM on Cannabinoid receptor 1 [1] and 1100 nM at Cannabinoid receptor 1 [5]. Besides, the Emax on Cannabinoid receptor 1 [2] stood at 38%; at Cannabinoid receptor 1 [3] it was 120%.
Take `O=[N+]([O-])CC(c1ccc(F)cc1)c1c(-c2ccccc2)[nH]c2c(F)cccc12` (stereo not drawn): the EC50 at Cannabinoid receptor 1 [1] was 270 nM; at Cannabinoid receptor 1 [5], 700 nM. The results for the Emax at Cannabinoid receptor 1 [2] and on Cannabinoid receptor 1 [3] were 27% and 121%, respectively.
Consider `O=[N+]([O-])CC(c1ccccc1F)c1c(-c2ccccc2)[nH]c2cc(F)ccc12` (stereo not drawn), for which the EC50 at Cannabinoid receptor 1 [1] was 58 nM; at Cannabinoid receptor 1 [5], 1140 nM.
`O=[N+]([O-])CC(c1ccccc1)c1c(-c2ccccc2)[nH]c2c(F)cccc12` (stereo not drawn): the EC50 stood at 22 nM on Cannabinoid receptor 1 [1] and 750 nM on Cannabinoid receptor 1 [5]. In addition, the Emax at Cannabinoid receptor 1 [2] came out at 45%; at Cannabinoid receptor 1 [3] it was 120%.
The matching figures for `O=[N+]([O-])CC(c1cccc(F)c1)c1c(-c2ccccc2)[nH]c2ccccc12` (stereo not drawn): 730 nM, 2500 nM, 19% and 130%.
As for `O=[N+]([O-])CC(c1ccc(F)cc1)c1c(-c2ccccc2)[nH]c2cc(F)ccc12` (stereo not drawn), the values for the EC50 at Cannabinoid receptor 1 [1] and at Cannabinoid receptor 1 [5] were 1300 nM and 1100 nM, respectively. In addition, the Emax on Cannabinoid receptor 1 [2] is 32%; on Cannabinoid receptor 1 [3], 47%.
Turning to `O=[N+]([O-])CC(c1ccccc1F)c1c(-c2ccccc2)[nH]c2c(F)cccc12` (stereo not drawn), the EC50 at Cannabinoid receptor 1 [1] amounted to 21 nM; at Cannabinoid receptor 1 [5] it was 680 nM.
With `O=[N+]([O-])CC(c1ccc(F)cc1)c1c(-c2cccc(F)c2)[nH]c2cc(F)ccc12` (stereo not drawn), the figures for the EC50 at Cannabinoid receptor 1 [1] and on Cannabinoid receptor 1 [5] were 1150 nM and 2100 nM, respectively. Besides, the Emax on Cannabinoid receptor 1 [2] came to 56%; on Cannabinoid receptor 1 [3] it was 91%.

As a reminder, the EC50 is the concentration that produces a half-maximal response. As usually defined, the Emax is the size of the effect at its maximum, as opposed to the concentration needed.
